# In ChEMBL document CHEMBL1129357, “4-[4-[(2-Hydroxybenzoyl)amino]phenyl]butyric acid as a novel oral delivery agent for recombinant human growth hormone” (1996):
# Tested on: Rattus norvegicus
# Assay: Ability to promote absorption of recombinant human growth hormone from the gastrointestinal tract in rats by using ELISA assay at a of dose 25 mg/kg, rhGH 1 mg/kg by IC administration
# Type: functional
# Settings: not given
# Procedure, shortened: (§1)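 Male Sprague-Dawley rats, 225-250 g, in groups of six or seven, with free access to water for 24 h beforehand. Ketamine 44 mg/kg plus thorazine 1.5 mg/kg given just before dosing. Aqueous delivery agent, adjusted to pH 7.2-7.8, with rhGH, given by oral gavage or intracolonic instillation. Serum rhGH measured by ELISA; peak concentration in ng/mL reported as mean ± SD.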
row,SMILES,Peak rhGH [ng/mL]
1,O=C(O)CCCc1ccc(NC(=O)c2ccccc2F)cc1,20.8
2,O=C(O)CCCc1ccc(NC(=O)c2ccccc2)cc1,17.5
3,O=C(O)CCCc1ccc(NC(=O)c2ccccc2Cl)cc1,52.2
4,COc1ccccc1/C=C/C(=O)Nc1ccc(C(=O)O)cc1,30.4
5,Cc1ccccc1C(=O)Nc1ccc(CCCC(=O)O)cc1,9.08
6,Cc1ccccc1/C=C/C(=O)Nc1ccc(CCCC(=O)O)cc1,16.4
7,O=C(O)CCCc1ccc(NC(=O)c2ccccc2O)cc1,64.7
8,O=C(O)CCCc1ccc(NC(=O)c2cccc(C(F)(F)F)c2)cc1,17.6
9,O=C(O)CCCc1ccc(NC(=O)c2cccc(Cl)c2)cc1,0

# Tested on: Rattus norvegicus
# Assay: Ability to promote absorption of recombinant human growth hormone (rhGH) from the gastrointestinal tract in rats by using ELISA assay. (Compound at a of dose 250 mg/kg, rhGH 6 mg/kg by OG administration)
# Type: functional
# Settings: not given
# Procedure, shortened: as §1
row,SMILES,Peak rhGH [ng/mL]
1,O=C(O)CCCc1ccc(NS(=O)(=O)c2ccccc2)cc1,2.6

# Tested on: Rattus norvegicus
# Assay: Ability to promote absorption of recombinant human growth hormone from the gastrointestinal tract in rats by using ELISA assay. (Compound dose 25 mg/kg, rhGH 6 mg/kg by OG administration)
# Type: functional
# Settings: in the assay text read “rhGH 1 mg/kg by IC administration” for “rhGH 6 mg/kg by OG administration”
# Procedure, shortened: as §1
row,SMILES,Peak rhGH [ng/mL]
1,COc1ccccc1/C=C/C(=O)Nc1ccc(CCCC(=O)O)cc1,32.9

# Tested on: Rattus norvegicus
# Assay: Ability to promote absorption of recombinant human growth hormone from gastrointestinal tract in rats by using ELISA assay. (Compound dose 500 mg/kg, rhGH 6 mg/kg by OG administration)
# Type: functional
# Settings: not given
# Procedure, shortened: as §1
row,SMILES,Peak rhGH [ng/mL]
1,O=C(O)CCCc1ccc(NC(=O)c2ccccc2)cc1,21.7

# Tested on: Rattus norvegicus
# Assay: Ability to promote absorption of recombinant human growth hormone from the gastrointestinal tract in rats by using ELISA assay. (Compound dose 200 mg/kg, rhGH 6 mg/kg by OG administration)
# Type: functional
# Settings: not given
# Procedure, shortened: as §1
row,SMILES,Peak rhGH [ng/mL]
1,O=C(O)CCCc1ccc(NCc2ccccc2)cc1,20.4
2,O=C(O)CCCc1ccc(NC(=O)c2ccc(O)cc2O)cc1,16.9
3,O=C(O)CCCc1ccc(NC(=O)C2CCCCC2C(=O)O)cc1 (configuration not stated),0
4,CC(C)Cc1ccc(CC(=O)Nc2ccc(CCCC(=O)O)cc2)cc1,7.8

# Tested on: Rattus norvegicus
# Assay: Ability to promote absorption of recombinant human growth hormone (rhGH) from the gastrointestinal tract in rats by using ELISA assay. (Compound dose 300 mg/kg, rhGH 6 mg/kg by OG administration)
# Type: functional
# Settings: not given
# Procedure, shortened: as §1
row,SMILES,Peak rhGH [ng/mL]
1,O=C(O)CCCc1ccc(NC(=O)c2ccccc2)cc1,5.4

# Tested on: Rattus norvegicus
# Assay: Ability to promote absorption of recombinant human growth hormone from the gastrointestinal tract in rats by using ELISA assay. (Compound dose 300 mg/kg, rhGH 6 mg/kg by OG administration)
# Type: functional
# Settings: not given
# Procedure, shortened: as §1
row,SMILES,Peak rhGH [ng/mL]
1,CC(C(=O)Nc1ccc(CCCC(=O)O)cc1)c1ccccc1 (configuration not stated),2.3
2,O=C(O)CCCc1ccc(NC(=O)c2ccccc2F)cc1,43.4
3,O=C(O)CCCc1ccc(NC(=O)CCc2ccccc2)cc1,12.8
4,O=C(O)CCCc1ccc(NC(=O)Cc2ccccc2)cc1,8.1
5,O=C(O)CCCc1ccc(NC(=O)c2ccc(F)cc2)cc1,2.8
6,O=C(O)Cc1ccc(NC(=O)CC2CCCCC2)cc1,15.7
7,COc1ccc(C(=O)Nc2ccc(CCCC(=O)O)cc2)cc1,0
8,O=C(O)CCCc1ccc(NC(=O)CCCc2ccccc2)cc1,17.9
9,O=C(O)CCCc1ccc(NC(=O)Cc2ccccc2O)cc1,0
10,O=C(O)CCCc1ccc(NC(=O)c2ccccc2O)cc1,49.7
11,O=C(O)Cc1ccc(NC(=O)Cc2ccccc2)cc1,9
12,O=C(O)c1ccc(NC(=O)c2ccc(F)cc2)cc1,1
13,O=C(O)Cc1ccc(NC(=O)CCc2ccccc2)cc1,12.6
14,CCC(C(=O)Nc1ccc(CCCC(=O)O)cc1)c1ccccc1 (configuration not stated),5.9

# Tested on: Rattus norvegicus
# Assay: Ability to promote absorption of recombinant human growth hormone from gastrointestinal tract in rats by using ELISA assay at a of dose 25 mg/kg, rhGH 1 mg/kg by IC administration
# Type: functional
# Settings: not given
# Procedure, shortened: as §1
row,SMILES,Peak rhGH [ng/mL]
1,O=C(O)CCCc1ccc(NC(=O)c2ccccc2[N+](=O)[O-])cc1,14.9
2,O=C(O)CCCc1ccc(NC(=O)/C=C/c2ccccc2F)cc1,7.7
3,COc1ccccc1/C=C/C(=O)Nc1ccc(CCC(=O)O)cc1,61.7
4,O=C(O)c1ccc(NC(=O)c2ccccc2O)cc1,0
5,O=C(O)CCCc1ccc(NC(=O)CCCCc2ccccc2)cc1,8.4
6,O=C(O)CCc1ccc(NC(=O)c2ccccc2O)cc1,37.2
7,O=C(O)CCCc1ccc(NC(=O)c2ccccc2OC(F)(F)F)cc1,56.8
8,O=C(O)CCc1ccc(NC(=O)c2ccccc2[N+](=O)[O-])cc1,17.6
9,O=C(O)CCCc1ccc(NC(=O)CCCC2CCCCC2)cc1,26
10,O=C(O)c1ccc(NS(=O)(=O)c2ccccc2)cc1,0
11,COc1ccc(/C=C/C(=O)Nc2ccc(CCC(=O)O)cc2)cc1,5
12,O=C(O)CCCc1ccc(NC(=O)c2ccccc2C(=O)O)cc1,22.3
13,O=C(O)CCCc1ccc(NC(=O)c2ccc3c(c2)OCO3)cc1,0
14,Cc1cccc(C)c1C(=O)Nc1ccc(CCCC(=O)O)cc1,7.7
15,O=C(O)CCCc1ccc(NC(=O)c2c(O)cccc2O)cc1,20.9
16,O=C(O)CCCc1ccc(NC(=O)CCC(=O)c2ccccc2)cc1,0.6
17,COc1ccccc1C(=O)Nc1ccc(CCCC(=O)O)cc1,17.8
18,O=C(O)CCCc1ccc(NC(=O)C(O)C(O)c2ccccc2)cc1 (configuration not stated),2.5
19,O=C(O)Cc1ccc(NC(=O)c2ccccc2O)cc1,5.6
20,O=C(O)CCCc1ccc(NC(=O)Cc2ccccc2F)cc1,7.3
21,CN(C)c1cccc(C(=O)Nc2ccc(CCCC(=O)O)cc2)c1,50.7
22,O=C(O)c1ccc(NC(=O)c2ccc(F)cc2)cc1,2.2
23,O=C(O)CCCc1ccc(NC(=O)c2cccc([N+](=O)[O-])c2)cc1,33.5
24,COc1cccc(O)c1C(=O)Nc1ccc(CCC(=O)O)cc1,9.3
25,O=C(O)CCCc1ccc(NC(=O)CCOc2ccccc2)cc1,44.1
26,O=C(O)CCCc1ccc(NCc2ccccc2O)cc1,32.5

# Tested on: Rattus norvegicus
# Assay: Ability to promote absorption of recombinant human growth hormone from the gastrointestinal tract in rats by using ELISA assay. (Compound dose 500 mg/kg, rhGH 6 mg/kg by OG administration)
# Type: functional
# Settings: not given
# Procedure, shortened: as §1
row,SMILES,Peak rhGH [ng/mL]
1,O=C(O)CCCc1ccc(NS(=O)(=O)c2ccccc2)cc1,28
2,O=C(O)CCCc1ccc(NC(=O)c2cccc(-c3ccccc3)c2-c2ccccc2)cc1,5.9
3,O=C(O)CCCc1ccc(NC(=O)c2ccc(-c3ccccc3)cc2)cc1,39.9
4,O=C(CCCC1CCCCC1)Nc1ccc(C(=O)O)cc1,29.3
5,O=C(O)Cc1ccc(NS(=O)(=O)c2ccccc2)cc1,0
6,O=C(Cc1ccccc1)Nc1ccc(C(=O)O)cc1,0
7,O=C(CCCc1ccccc1)Nc1ccc(C(=O)O)cc1,11.9
8,O=C(CC1CCCCC1)Nc1ccc(C(=O)O)cc1,0
9,O=C(O)c1ccc(NS(=O)(=O)c2ccccc2)cc1,13.7
10,O=C(CCc1ccccc1)Nc1ccc(C(=O)O)cc1,3.3
11,O=C(O)CCCc1ccc(NC(=O)C2CCCCC2)cc1,63.8
12,O=C(O)CCCc1ccc(NC(=O)CC2CCCCC2)cc1,24.2

# Tested on: Rattus norvegicus
# Assay: Ability to promote absorption of recombinant human growth hormone from the gastrointestinal tract in rats by using ELISA assay. (Compound dose 400 mg/kg, rhGH 6 mg/kg by OG administration)
# Type: functional
# Settings: not given
# Procedure, shortened: as §1
row,SMILES,Peak rhGH [ng/mL]
1,O=C(O)CCCc1ccc(NC(=O)c2ccc(-c3ccccc3)c(-c3ccccc3)c2)cc1,28.2
2,CC1CCC(C(=O)Nc2ccc(C(=O)O)cc2)CC1 (configuration not stated),0
3,O=C(O)CCCc1ccc(NC(=O)C2CCCCCC2)cc1,92.8
4,CCC(C(=O)Nc1ccc(CCCC(=O)O)cc1)C1CCCCC1 (configuration not stated),0.5
5,CC1CCC(C(=O)Nc2ccc(CCCC(=O)O)cc2)CC1 (configuration not stated),41.6
6,O=C(O)/C=C/c1ccc(NC(=O)c2ccccc2)cc1,6.5
7,O=C(O)CCCc1ccc(NC(=O)/C=C/c2ccccc2)cc1,49.7
8,O=C(O)CCCc1ccc(NC(=O)/C=C/c2c(F)c(F)c(F)c(F)c2F)cc1,49.7
